The source made the active and inactive calls. No cut-off for these calls is given here.

This is an account of results in ChEMBL document CHEMBL4020814, “Synthesis, Binding Mode, and Antihyperglycemic Activity of Potent and Selective (5-Imidazol-2-yl-4-phenylpyrimidin-2-yl)[2-(2-pyridylamino)ethyl]amine Inhibitors of Glycogen Synthase Kinase 3” (J Med Chem, 2017).

Series [1] concerns Mus musculus. Put plainly: Antiobesity activity in diabetic […] mouse assessed as improvement in glucose tolerance administered at 30 mg/kg, po measured post glucose challenge by oral glucose tolerance test relative to control. It is filed as functional, organism-based. The method, boiled down: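 ob/ob mice aged 9–10 weeks, 6–8 per group, given an oral glucose tolerance test with oral dosing at −4.5 and −0.5 h (vehicle captisol). Plasma glucose and insulin were measured after the glucose challenge. Values are mean ± SEM.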

Series [2] can be described thus: Inhibition of human phosphatidylinositol (PI) 3-kinase using PI as substrate after 1 hr by scintillation counting method.
For series [3], the species on record is Mus musculus. Put plainly: Antidiabetic activity in streptozotocin-treated mouse fed with high fat diet assessed as reduction in post-challenge glucose AUC. It is filed as functional. Further details: scale not given: the % may be the effect or the level left. In a few lines: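 Mice on a high-fat diet with intermittent streptozotocin were dosed orally at −4.5 and −0.5 h before oral glucose challenge. Post-challenge glucose AUC and insulin were measured.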

For series [4], the system named is Rattus norvegicus. Put plainly: Antihyperglycemic activity in diabetic ZDF fa/fa rat assessed as plasma glucose levels at 30 mg/kg, po administered as single dose measured after 60 mins (reference value: 500 to 550 mg/dl). It is filed as functional. In a few lines:
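Twelve-week-old male ZDF (fa/fa) rats with fasted basal glucose of 500–550 mg/dL, food removed 3–4 h before dosing. A single oral dose was given with vehicle 15% captisol. Plasma glucose and insulin were measured from serial tail-snip bleeds, n = 8/group, mean ± SEM.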

For series [5], the system named is Rattus norvegicus. Put plainly: Antidiabetic activity in diabetic ZDF fa/fa rat assessed as reduction in plasma glucose AUC at 8 mg/kg administered 4.5 and 0.5 hrs prior to oral glucose challenge by oral glucose tolerance test. Details: scale not given: the % may be the effect or the level left. The series is classed as functional. In a few lines: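 Obese 10-week-old ZDF (fa/fa) rats, n = 8/group, fasted overnight, given 8 mg/kg orally at 4.5 and 0.5 h before oral glucose challenge. Efficacy is the percent reduction in plasma glucose AUC versus untreated animals. Formulations were 15% captisol, 1% CMC or water with pH adjusted.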

A short description of series [6]: Inhibition of human phosphodiesterase 3 using cAMP substrate after 20 mins by scintillation counting.
A short description of series [7]: Inhibition of rat AMP kinase using SAMS peptide substrate in the presence of AMP after 1 hr by scintillation counting method. The method, boiled down: (§1)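 Kinase buffer: 50 mmol/L Tris-HCl pH 7.5, 10 mmol/L MgCl2, 1 mmol/L EGTA, 1 mmol/L DTT, 25 mmol/L β-glycerophosphate, 1 mmol/L NaF, 0.01% BSA. It contained kinase, peptide substrate and activators. Compound was added in DMSO with 1 μmol/L final ATP. PKC-ζ, AMPK and pdk1 were commercial enzymes.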

Series [8] is described as follows: Inhibition of human DNA-dependent protein kinase using PI as substrate after 1 hr by scintillation counting method.
Series [9] relates to Mus musculus. Put plainly: Antiobesity activity in diabetic […] mouse assessed as improvement in glucose tolerance administered at 30 mg/kg, po measured post glucose challenge and measured after 20 hrs post compound dose by oral glucose tolerance test relative to control. The series is classed as functional, organism-based.
In series [10] the test system is Mus musculus. Put plainly: Antidiabetic activity in diabetic db/db mouse assessed as reduction in plasma glucose AUC administered orally at 4.5 and 0.5 hrs prior to oral glucose challenge by oral glucose tolerance test. It is filed as functional. The method, boiled down: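 db/db mice, 6–8 per group, fasted ~6 h, dosed orally at 30 mg/kg at −4.5 and −0.5 h before oral glucose challenge. Efficacy is the percent reduction in plasma glucose AUC versus untreated animals. Vehicle was 15% captisol, 1% CMC or pH-adjusted water.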

Series [11] concerns Rattus norvegicus. Put plainly: Antihyperglycemic activity in diabetic ZDF fa/fa rat assessed as plasma glucose levels at 5 mg/kg, iv prime dose with continuous infusion at 64 ug/kg/min for 4 days (reference value: 223 +/- 18 mg/dL). It is filed as functional.
Series [12] relates to Rattus norvegicus. Put plainly: Antidiabetic activity in 12 weeks old obese ZDF fa/fa rat assessed as increase in plasma glucose disposal at 30 mg/kg dosed at 4.5 and 0.5 hrs prior to oral glucose challenge by oral glucose tolerance test. It is filed as functional, organism-based.
The nature of series [13]: Inhibition of human GSK3 using biotin-CREB peptide substrate after 1 hr by scintillation counting method.
The nature of series [14]: Inhibition of GSK3 expressed in CHO-IR cells expressing human insulin receptor assessed as glycogen synthase activation after 30 mins by filter paper assay. It is filed as cell-based, Cavia porcellus.
For a further series, the target named is Angiopoietin-1 receptor (Homo sapiens, UniProt Q02763).
The nature of series [15]: Half life in diabetic ZDF fa/fa rat at 8 mg/kg administered 4.5 and 0.5 hrs prior to oral glucose challenge. The series is classed as ADME, organism-based. To be noted: in vivo.
For series [16], the target named is Insulin-like growth factor 1 receptor (Homo sapiens, UniProt P08069).
For series [17], the target named is T1, 3-phosphoinositide-dependent protein kinase 1 (Homo sapiens, UniProt O15530).
T1 sequence (O15530 whole entry): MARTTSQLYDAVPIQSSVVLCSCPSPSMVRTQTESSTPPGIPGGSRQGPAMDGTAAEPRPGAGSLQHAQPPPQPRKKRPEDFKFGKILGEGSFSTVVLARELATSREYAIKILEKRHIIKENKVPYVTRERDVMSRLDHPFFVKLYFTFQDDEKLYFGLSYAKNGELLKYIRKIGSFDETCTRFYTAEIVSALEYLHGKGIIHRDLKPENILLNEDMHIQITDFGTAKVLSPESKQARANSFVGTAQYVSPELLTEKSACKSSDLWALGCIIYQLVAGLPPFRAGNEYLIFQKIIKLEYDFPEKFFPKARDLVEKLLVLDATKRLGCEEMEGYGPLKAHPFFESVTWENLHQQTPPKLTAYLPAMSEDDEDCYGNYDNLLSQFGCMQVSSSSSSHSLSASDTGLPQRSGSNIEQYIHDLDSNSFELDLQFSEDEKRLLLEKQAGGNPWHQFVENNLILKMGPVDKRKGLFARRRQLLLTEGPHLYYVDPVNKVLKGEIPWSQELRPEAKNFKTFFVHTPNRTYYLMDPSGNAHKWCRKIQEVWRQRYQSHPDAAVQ
In words: Inhibition of human PDK1 using unactivated AKT substrate in presence of COPC, DOPS and PIP3 activators after 1 hr by scintillation counting method. In a few lines:
as §1

Series [18] concerns the target Vascular endothelial growth factor receptor 1 (Homo sapiens, UniProt P17948).
Series [19] deals with Vascular endothelial growth factor receptor 2 (Homo sapiens, UniProt P35968).
The target of series [20] is Mitogen-activated protein kinase 1 (Homo sapiens, UniProt P28482). In words: Inhibition of human ERK2 using myelin basic protein substrate after 1 hr by scintillation counting method.
In series [21] the target is T2, Serine/threonine-protein kinase Chk1 (Homo sapiens, UniProt O14757).
T2 sequence (O14757 whole entry): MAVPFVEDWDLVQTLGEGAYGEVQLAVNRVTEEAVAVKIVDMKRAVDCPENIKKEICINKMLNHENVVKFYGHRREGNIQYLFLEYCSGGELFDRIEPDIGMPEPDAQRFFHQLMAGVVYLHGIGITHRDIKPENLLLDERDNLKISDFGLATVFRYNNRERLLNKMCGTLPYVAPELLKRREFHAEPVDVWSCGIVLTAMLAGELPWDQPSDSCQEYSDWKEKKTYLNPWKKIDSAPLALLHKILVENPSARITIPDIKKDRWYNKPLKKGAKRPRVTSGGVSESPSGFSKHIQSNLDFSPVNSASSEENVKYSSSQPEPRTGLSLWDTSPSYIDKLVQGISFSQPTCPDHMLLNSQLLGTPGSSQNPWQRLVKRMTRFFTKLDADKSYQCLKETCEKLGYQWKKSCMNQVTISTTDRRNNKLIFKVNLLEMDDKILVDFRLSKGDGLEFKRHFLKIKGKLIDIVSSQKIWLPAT
Put plainly: Inhibition of human CHK1 using biotin-CDC25 peptide substrate after 1 hr by scintillation counting method.

In series [22] the target is Glycogen synthase kinase-3 alpha (Homo sapiens, UniProt P49840). Put plainly: Inhibition of human GSK3alpha using biotin-CREB peptide substrate after 1 hr by scintillation counting method.
The nature of series [23]: Plasma concentration in diabetic db/db mouse at 30 mg/kg administered at 4.5 and 0.5 hrs prior to oral glucose challenge measured 20 mins post second dose. To be noted: plasma.
The target of series [24] is Casein kinase I isoform epsilon (Homo sapiens, UniProt P49674). In words: Inhibition of human CK1epsilon using biotin peptide substrate after 1 hr by scintillation counting method.
For series [25], the target named is Glycogen synthase kinase-3 beta (Homo sapiens, UniProt P49841). Put plainly: Inhibition of human GSK3beta using biotin-CREB peptide substrate after 1 hr by scintillation counting method.
The nature of series [26]: Stability in dog liver microsomes assessed as half life. The series is classed as ADME, Canis lupus familiaris, microsome.
Series [27] is described as follows: Stability in rat liver microsomes assessed as half life. The series is classed as ADME, microsome.
Series [28] is described as follows: Oral bioavailability in diabetic ZDF fa/fa rat at 8 mg/kg administered 4.5 and 0.5 hrs prior to oral glucose challenge. The series is classed as ADME, organism-based. To be noted: in vivo.
Series [29] has as its target RAC-alpha serine/threonine-protein kinase (Homo sapiens, UniProt P31749). In words: Inhibition of human AKT1/PKB using phospho-AKT peptide substrate after 1 hr by scintillation counting method.
The target of series [30] is T3, Protein kinase C zeta type (Homo sapiens, UniProt Q05513).
T3 sequence (Q05513 whole entry): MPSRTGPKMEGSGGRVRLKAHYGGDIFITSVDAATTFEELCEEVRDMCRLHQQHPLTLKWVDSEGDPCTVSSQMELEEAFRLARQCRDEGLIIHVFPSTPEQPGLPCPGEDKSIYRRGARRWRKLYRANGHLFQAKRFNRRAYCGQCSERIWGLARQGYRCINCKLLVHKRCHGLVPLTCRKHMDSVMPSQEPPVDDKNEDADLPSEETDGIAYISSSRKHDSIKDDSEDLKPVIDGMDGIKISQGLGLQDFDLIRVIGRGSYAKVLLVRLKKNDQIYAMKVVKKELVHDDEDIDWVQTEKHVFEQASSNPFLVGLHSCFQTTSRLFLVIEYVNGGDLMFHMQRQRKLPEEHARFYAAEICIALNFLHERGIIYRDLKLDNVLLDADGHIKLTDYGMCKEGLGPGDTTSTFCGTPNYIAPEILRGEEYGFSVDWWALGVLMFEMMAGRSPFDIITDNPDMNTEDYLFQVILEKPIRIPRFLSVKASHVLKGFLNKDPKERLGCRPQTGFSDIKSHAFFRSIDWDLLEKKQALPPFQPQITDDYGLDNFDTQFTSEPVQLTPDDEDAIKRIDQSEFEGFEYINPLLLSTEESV
In words: Inhibition of human PKCzeta using biotin-PKC-86 peptide substrate after 30 mins in the presence of phosphatidylserine and diacylglycerol activators by scintillation counting. In a few lines:
as §1

For series [31], the target named is Fibroblast growth factor receptor 1 (Homo sapiens, UniProt P11362).
Series [32] concerns the target Cyclin-dependent kinase 1 (Homo sapiens, UniProt P06493). In words: Inhibition of human CDC2 using biotin histone H1 peptide substrate after 1 hr by scintillation counting method.

Vascular endothelial growth factor receptor 2, sequence (P35968 whole entry): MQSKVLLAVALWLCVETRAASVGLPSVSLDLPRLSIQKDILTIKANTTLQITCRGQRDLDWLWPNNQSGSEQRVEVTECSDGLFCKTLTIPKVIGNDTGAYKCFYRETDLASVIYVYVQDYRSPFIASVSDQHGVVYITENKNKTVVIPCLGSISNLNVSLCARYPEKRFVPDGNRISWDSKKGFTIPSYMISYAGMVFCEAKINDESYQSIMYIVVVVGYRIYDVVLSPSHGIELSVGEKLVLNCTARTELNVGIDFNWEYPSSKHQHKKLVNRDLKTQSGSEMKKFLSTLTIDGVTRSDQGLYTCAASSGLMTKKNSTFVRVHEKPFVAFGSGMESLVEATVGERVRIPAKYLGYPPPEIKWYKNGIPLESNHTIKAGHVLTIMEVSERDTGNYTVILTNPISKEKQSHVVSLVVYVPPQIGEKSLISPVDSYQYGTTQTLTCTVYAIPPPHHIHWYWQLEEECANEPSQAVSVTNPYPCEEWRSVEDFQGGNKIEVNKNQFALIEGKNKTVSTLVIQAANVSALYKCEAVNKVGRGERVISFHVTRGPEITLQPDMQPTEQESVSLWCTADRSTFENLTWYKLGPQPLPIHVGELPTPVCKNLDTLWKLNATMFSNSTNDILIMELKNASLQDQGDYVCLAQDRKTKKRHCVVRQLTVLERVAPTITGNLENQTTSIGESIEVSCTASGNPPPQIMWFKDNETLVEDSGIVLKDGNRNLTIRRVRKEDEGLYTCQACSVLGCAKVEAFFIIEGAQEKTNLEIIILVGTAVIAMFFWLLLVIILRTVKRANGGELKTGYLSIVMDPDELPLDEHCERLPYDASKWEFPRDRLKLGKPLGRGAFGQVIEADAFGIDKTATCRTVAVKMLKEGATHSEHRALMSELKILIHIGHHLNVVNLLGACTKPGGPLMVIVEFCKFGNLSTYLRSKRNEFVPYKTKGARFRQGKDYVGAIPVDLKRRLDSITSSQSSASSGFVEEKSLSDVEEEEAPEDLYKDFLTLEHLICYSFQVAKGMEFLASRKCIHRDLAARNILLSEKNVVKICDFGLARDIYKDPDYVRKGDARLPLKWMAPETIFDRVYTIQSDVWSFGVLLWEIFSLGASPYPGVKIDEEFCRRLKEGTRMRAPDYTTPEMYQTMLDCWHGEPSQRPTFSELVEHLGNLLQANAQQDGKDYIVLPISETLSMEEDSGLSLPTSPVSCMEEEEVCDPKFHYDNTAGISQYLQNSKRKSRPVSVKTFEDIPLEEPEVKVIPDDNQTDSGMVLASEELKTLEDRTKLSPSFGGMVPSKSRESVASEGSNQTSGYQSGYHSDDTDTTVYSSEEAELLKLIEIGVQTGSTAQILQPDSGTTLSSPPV
Fibroblast growth factor receptor 1, sequence (P11362 whole entry): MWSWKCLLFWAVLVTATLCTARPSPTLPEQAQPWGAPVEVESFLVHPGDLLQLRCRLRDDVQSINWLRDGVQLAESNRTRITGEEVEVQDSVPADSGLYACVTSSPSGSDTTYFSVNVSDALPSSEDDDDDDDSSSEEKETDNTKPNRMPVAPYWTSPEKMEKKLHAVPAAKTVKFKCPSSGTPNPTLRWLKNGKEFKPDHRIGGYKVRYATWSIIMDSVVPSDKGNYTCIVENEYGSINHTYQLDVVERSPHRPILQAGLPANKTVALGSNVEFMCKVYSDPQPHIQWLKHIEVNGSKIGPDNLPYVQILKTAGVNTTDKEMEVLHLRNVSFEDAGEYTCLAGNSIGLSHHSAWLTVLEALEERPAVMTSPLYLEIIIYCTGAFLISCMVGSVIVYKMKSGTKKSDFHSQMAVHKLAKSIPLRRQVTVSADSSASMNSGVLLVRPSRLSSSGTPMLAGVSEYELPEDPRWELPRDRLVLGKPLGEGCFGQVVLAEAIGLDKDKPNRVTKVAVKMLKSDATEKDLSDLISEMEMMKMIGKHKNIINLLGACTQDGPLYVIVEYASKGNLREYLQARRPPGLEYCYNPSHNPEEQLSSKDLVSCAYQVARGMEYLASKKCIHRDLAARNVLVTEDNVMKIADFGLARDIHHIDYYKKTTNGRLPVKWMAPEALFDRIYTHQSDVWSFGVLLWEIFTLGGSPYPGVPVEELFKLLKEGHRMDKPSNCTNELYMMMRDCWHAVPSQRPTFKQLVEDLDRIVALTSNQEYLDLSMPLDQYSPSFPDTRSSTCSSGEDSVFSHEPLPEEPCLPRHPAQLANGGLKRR
Mitogen-activated protein kinase 1, sequence (P28482 whole entry): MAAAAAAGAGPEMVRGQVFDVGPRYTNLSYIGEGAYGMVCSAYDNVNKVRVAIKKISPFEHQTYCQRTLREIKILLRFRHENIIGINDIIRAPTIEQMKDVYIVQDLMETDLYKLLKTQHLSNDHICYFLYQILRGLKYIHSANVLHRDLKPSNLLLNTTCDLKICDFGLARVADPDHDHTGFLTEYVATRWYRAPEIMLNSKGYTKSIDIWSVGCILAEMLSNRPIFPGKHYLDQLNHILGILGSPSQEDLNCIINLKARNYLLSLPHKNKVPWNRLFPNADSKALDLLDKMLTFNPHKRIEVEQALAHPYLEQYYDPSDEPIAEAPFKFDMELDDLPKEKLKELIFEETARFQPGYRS
Glycogen synthase kinase-3 beta, sequence (P49841 whole entry): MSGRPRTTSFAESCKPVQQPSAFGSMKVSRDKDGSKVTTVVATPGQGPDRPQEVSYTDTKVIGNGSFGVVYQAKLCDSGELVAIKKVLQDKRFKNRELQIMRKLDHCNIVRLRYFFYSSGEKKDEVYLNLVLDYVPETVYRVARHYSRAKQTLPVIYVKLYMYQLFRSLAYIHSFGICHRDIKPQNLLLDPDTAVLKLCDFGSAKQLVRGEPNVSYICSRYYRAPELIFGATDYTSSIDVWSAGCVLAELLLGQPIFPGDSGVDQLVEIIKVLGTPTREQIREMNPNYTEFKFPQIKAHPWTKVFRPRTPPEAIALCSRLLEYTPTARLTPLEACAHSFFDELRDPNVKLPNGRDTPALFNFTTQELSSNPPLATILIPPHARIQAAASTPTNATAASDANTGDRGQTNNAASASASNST
Glycogen synthase kinase-3 alpha, sequence (P49840 whole entry): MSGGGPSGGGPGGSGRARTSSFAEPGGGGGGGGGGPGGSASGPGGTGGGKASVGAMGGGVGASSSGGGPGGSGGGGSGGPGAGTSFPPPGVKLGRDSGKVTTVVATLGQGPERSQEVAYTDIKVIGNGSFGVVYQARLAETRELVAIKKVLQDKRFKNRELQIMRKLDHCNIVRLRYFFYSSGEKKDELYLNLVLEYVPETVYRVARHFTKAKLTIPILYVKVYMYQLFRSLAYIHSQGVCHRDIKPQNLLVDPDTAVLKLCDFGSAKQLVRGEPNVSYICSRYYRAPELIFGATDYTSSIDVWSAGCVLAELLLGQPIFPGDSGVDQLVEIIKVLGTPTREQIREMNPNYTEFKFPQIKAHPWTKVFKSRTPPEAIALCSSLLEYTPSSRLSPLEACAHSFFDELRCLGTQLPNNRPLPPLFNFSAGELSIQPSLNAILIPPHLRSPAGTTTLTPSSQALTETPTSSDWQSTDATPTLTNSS
Vascular endothelial growth factor receptor 1, sequence (P17948 whole entry): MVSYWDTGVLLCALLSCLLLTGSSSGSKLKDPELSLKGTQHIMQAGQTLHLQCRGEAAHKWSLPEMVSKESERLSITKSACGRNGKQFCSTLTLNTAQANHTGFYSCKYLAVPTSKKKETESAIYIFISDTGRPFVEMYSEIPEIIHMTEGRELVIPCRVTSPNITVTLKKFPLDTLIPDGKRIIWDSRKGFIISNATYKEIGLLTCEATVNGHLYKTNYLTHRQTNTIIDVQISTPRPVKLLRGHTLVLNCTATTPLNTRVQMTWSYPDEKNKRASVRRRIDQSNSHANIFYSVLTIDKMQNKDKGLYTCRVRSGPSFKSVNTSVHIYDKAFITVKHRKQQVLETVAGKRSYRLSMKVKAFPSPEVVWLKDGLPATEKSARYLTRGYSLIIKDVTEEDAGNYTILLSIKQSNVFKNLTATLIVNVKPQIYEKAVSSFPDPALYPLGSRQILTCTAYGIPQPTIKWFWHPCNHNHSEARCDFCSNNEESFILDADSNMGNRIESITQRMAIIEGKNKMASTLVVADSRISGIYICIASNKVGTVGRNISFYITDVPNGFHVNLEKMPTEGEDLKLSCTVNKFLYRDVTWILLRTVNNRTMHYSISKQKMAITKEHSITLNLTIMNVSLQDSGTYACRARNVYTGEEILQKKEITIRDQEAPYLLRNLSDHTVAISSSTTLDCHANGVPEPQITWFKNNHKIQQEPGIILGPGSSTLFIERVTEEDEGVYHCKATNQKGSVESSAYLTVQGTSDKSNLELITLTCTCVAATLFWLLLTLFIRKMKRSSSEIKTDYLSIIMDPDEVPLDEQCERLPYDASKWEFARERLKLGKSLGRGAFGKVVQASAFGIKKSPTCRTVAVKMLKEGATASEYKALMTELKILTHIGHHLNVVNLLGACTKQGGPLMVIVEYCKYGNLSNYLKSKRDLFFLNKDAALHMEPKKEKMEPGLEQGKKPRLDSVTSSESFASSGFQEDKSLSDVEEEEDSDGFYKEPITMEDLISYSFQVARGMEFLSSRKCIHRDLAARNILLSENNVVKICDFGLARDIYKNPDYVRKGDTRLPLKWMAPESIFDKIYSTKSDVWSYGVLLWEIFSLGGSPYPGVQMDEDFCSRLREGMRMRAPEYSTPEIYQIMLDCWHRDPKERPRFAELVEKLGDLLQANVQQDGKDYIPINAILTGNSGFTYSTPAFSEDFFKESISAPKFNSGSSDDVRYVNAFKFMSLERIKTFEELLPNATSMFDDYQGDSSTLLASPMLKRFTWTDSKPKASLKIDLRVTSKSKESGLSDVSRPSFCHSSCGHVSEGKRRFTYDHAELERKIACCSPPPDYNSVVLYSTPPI
Cyclin-dependent kinase 1, sequence (P06493 whole entry): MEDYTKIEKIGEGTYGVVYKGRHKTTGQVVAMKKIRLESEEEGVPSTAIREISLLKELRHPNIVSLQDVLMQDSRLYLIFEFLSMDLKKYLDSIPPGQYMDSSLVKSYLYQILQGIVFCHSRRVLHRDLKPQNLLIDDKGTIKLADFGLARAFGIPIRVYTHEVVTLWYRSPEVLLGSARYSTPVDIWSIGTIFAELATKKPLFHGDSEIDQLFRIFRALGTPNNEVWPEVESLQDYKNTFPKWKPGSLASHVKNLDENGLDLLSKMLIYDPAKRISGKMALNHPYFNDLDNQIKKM

`Cc1cnc(-c2cnc(NCCNc3ccc(C#N)cn3)nc2-c2ccc(Cl)cc2Cl)[nH]1` [LADUVIGLUSIB]: the outcome in the series with Mus musculus [1], in the series on Mus musculus [9] and with Rattus norvegicus [12] was Active. Moreover, the IC50 in series [2] is > 10 µM; in series [7], > 10 µM; in [8] it was > 10 µM; in series [13], 0.005 µM. Moreover, the Activity in the series filed under Mus musculus [3] was 53%; in the series on Rattus norvegicus [4], “>=150 mg/dl”; in the series on Rattus norvegicus [5], 38%; with Mus musculus [10] it was “Dose-dependent effect”; in the series with Rattus norvegicus [11] it was 116 mg/dL. In addition, in [6], the Ki was 8.3 µM. In addition, the EC50 in [14] is 0.77 µM.
As for `Nc1nc(NCCNc2ncc(-c3ncc[nH]3)c(-c3ccc(Cl)cc3Cl)n2)ccc1[N+](=O)[O-]`, the IC50 against Angiopoietin-1 receptor was > 25 µM; in series [2] it was > 5 µM; in [16], > 10 µM; in [17] it was > 10 µM; in series [18], > 5 µM; in [19] it was > 5 µM. Moreover, the IC50 in series [20] was > 10 µM; in [21], > 10 µM; in series [22] it was 0.0271 µM; in series [24] it was > 10 µM; in series [7], > 10 µM; in series [25], 0.0006 µM. Moreover, the 50% inhibitory concentration (IC50) in [8] was > 10 µM; in series [13] it was 0.001 µM; in series [29], > 10 µM; in series [30], > 10 µM; in series [31], > 5 µM; in series [32] it was > 10 µM. Also, the half-life was 46 min in series [15], > 30 min in [26] and > 30 min in series [27]. Also, the Activity in the series with Rattus norvegicus [5] was determined as 29%. This compound also had a concentration at 20 min in series [23] of 19000 ng/mL. The compound further displayed a bioavailability in [28] of 6%. For the same compound, in series [14], the EC50 turned out to be 0.26 µM.
